Experimental data from ChEMBL document CHEMBL1158577, “Role of hydrophobic substituents on the terminal nitrogen of histamine in receptor binding and agonist activity: development of an orally active histamine type 3 receptor agonist and evaluation of its antistress activity in mice” (J Med Chem, 2010).

Tests used:
Histamine H3 receptor [1] = target: T1, Histamine H3 receptor (Homo sapiens, UniProt Q9Y5N1); test: Displacement of [3H[N-alpha-methylhistamine form human recombinant histamine H3 receptor expressed in CHO cells after 1 hr by liquid scintillation counting; format: cell-based
In short: (§1)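 Used CHO cells stably expressing the human H3R for both affinity (pKi) and functional agonist measurements. Each value is the mean ± SEM of n = 3.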

Mus musculus [2] = test: Antistress activity against isolation-induced aggressive behavior in ICR mouse assessed as duration of attacks to intruder mouse at 30 mg/kg, po measured for 10 mins by resident-intruder test (RVb = 54.5 +/- 6.7 sec); format: functional
Mus musculus [3] = test: Antistress activity against isolation-induced aggressive behavior in ICR mouse assessed as duration of attacks to intruder mouse at 7.5 mg/kg, po measured for 10 mins by resident-intruder test (RVb = 54.5 +/- 6.7 sec); format: functional
Histamine H3 receptor [4] = target: T1, Histamine H3 receptor; test: Agonist activity at human recombinant histamine H3 receptor expressed in CHO cells assessed as [35S]GTPgammaS binding at 10 nM after 1 hr by liquid scintillation counting relative to (R)-alpha-methylhistamine; format: functional, cell-based
In short: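 CHO cells stably expressing human H3R. Agonist response is given as a percent of the response to the reference H3R agonist. Results are mean ± SEM, n = 3.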

Histamine H3 receptor [5] = target: T1, Histamine H3 receptor; test: Agonist activity at human recombinant histamine H3 receptor expressed in CHO cells assessed as [35S]GTPgammaS binding after 1 hr by liquid scintillation counting; format: functional, cell-based; details: read-out: EC50; in short: as §1

T1 sequence (Q9Y5N1 whole entry): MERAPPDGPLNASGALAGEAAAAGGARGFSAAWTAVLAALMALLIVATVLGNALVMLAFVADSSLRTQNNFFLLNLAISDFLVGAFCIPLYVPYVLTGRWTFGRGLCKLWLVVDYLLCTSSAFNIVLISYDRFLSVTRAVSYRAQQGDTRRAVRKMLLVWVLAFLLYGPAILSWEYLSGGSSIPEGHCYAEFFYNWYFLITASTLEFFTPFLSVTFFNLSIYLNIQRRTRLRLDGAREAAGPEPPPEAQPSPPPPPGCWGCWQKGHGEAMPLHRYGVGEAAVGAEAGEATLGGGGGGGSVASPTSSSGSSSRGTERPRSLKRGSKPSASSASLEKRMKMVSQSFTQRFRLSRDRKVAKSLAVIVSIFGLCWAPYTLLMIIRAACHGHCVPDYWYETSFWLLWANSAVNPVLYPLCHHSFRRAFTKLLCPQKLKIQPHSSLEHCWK

Work on `c1ncc(CCNc2ccc(C3CCCCC3)cc2)[nH]1` yielded a Ki (Histamine H3 receptor [1]) of 4.1 nM.

Compound `COCCCC/C(=N\OCCN)c1ccc(C(F)(F)F)cc1` [FLUVOXAMINE] has a Time (Mus musculus [2]) of 19.9 s and a Time (Mus musculus [3]) of 30.7 s.

`NCCc1c[nH]cn1` [HISTAMINE] gave an Activity (Histamine H3 receptor [4]) of 110%.

Compound `c1nc(CCNC2CCCCC2)c[nH]1` has a Ki (Histamine H3 receptor [1]) of 1600 nM, an Activity (Histamine H3 receptor [4]) of 31% and an EC50 (Histamine H3 receptor [5]) of 3400 nM.

`Cc1ccc(NCCc2cnc[nH]2)cc1C` was tested, and the Ki (Histamine H3 receptor [1]) was 9.9 nM and the EC50 (Histamine H3 receptor [5]) was 25 nM.

For `CC(C)(C)c1ccc(NCCc2cnc[nH]2)cc1`, the Ki (Histamine H3 receptor [1]) was 0.89 nM and the EC50 (Histamine H3 receptor [5]) was 1.6 nM.

`Cc1ccc(NCCc2c[nH]cn2)cc1C` showed an Activity (Histamine H3 receptor [4]) of 59%.

`c1ccc(NCCc2c[nH]cn2)cc1` gave an Activity (Histamine H3 receptor [4]) of 42%.

`Cc1ccc(NCCc2c[nH]cn2)cc1` gave an Activity (Histamine H3 receptor [4]) of 49%.
